The data set can be described thus: Transmission electron microscopy of the peptide assemblies. It is filed as physicochemical. The note with it: TEM; after ALP 1 U/mL, 1.0 wt% in PBS buffer pH 7.4, 24 hours, 37 °C. An outline of the steps:
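Phosphopeptide (1.0 wt% total, pH 7.4 PBS) was dephosphorylated with alkaline phosphatase (1 U/mL) for 24 h at 37 °C. Samples went onto 400 mesh copper grids coated with continuous carbon film (~35 nm), were stained with uranyl acetate and air-dried, then imaged by TEM. Nanofiber width was measured from the images.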

On to Nap-wwy [compound 1], for which the “Diameter (width) of the nanofibers” value was determined as 7 ± 2 nm.

The values are drawn from paper PMC9017786 (Peptide science (Hoboken, N.J.), 2020).
